Reference: ChEMBL document CHEMBL1165999, “Cytotoxic ent-kaurane diterpenoids from Isodon rubescens var. lushiensis” (J Nat Prod, 2010)
pIC50: −log10 of the molar value.

Columns and labels:
SMMC-7721 = assay: Cytotoxicity against human SMMC7721 cells after 48 hrs by MTT assay; assay type: functional, cell-based; conditions: SMMC-7721, 48 h
Method in brief: (§1)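 Cells grown in RPMI-1640 or DMEM with 10% FBS at 37 °C, 5% CO2, seeded at 1 × 10^5 cells/mL. Adherent lines were left 12 h to attach; suspension cells were added just before dosing. Various concentrations were tested in triplicate for 48 h, with cisplatin and paclitaxel controls. MTT (100 µg) was then added for 4 h, cells lysed in 20% SDS-50% DMF, and OD read at 595 nm. IC50 was calculated by the Reed-Muench method.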

HL-60 = assay: Cytotoxicity against human HL60 cells after 48 hrs by MTT assay; assay type: functional, cell-based; conditions: HL-60, 48 h; method in brief: as §1
SK-BR-3 = assay: Cytotoxicity against human SK-BR-3 cells after 48 hrs by MTT assay; assay type: functional, cell-based; conditions: SK-BR-3, 48 h; method in brief: as §1
A549 = assay: Cytotoxicity against human A549 cells after 48 hrs by MTT assay; assay type: functional, cell-based; conditions: A549, 48 h; method in brief: as §1
PANC-1 = assay: Growth inhibition of human PANC1 cells after 48 hrs by MTT assay; conditions: PANC-1, 48 h

Row | pIC50 (PANC-1) | SMILES | pIC50 (SMMC-7721) | pIC50 (HL-60) | pIC50 (SK-BR-3) | pIC50 (A549)
1 | < 5.00 | C=C1C(=O)[C@@]23[C@H](O)C[C@@H]4C(C)(C)CCC[C@@]4(CO)[C@@H]2[C@@H](O)C[C@@H]1[C@H]3O [KAMEBAKAURININ] | < 5.00 | 5.74 | < 5.00 | < 5.00
2 | < 5.00 | C=C1C(=O)[C@@]23[C@@H]4C[C@@H]5C(C)(C)[C@H](O)CC[C@@]5([C@@H](OC)O4)[C@@H]2[C@@H](O)C[C@@H]1[C@H]3O [ISOLUSHININ F] | < 5.00 | < 5.00 | < 5.00 | < 5.00
3 | 5.35 | C=C1C(=O)[C@@]23[C@H](O)C[C@@H]4C(C)(C)CCC[C@@]4(C)[C@@H]2[C@@H](O)C[C@@H]1[C@H]3O [PHYLLOSTACHYSIN F] | 5.26 | 6.07 | 5.48 | 5.48
4 | < 5.00 | C=C1C(=O)[C@]23[C@H](O)[C@H]1CC[C@H]2[C@@]12CO[C@]3(O)[C@@H](O)[C@@H]1C(C)(C)CC[C@@H]2O [ORIDONIN] | < 5.00 | 5.41 | < 5.00 | < 5.00
5 | < 5.00 | C=C1[C@@H]2CC[C@H]3[C@]45CC[C@@H]6OC4O[C@@H](C[C@@H]5C6(C)C)[C@]3(C2)[C@@H]1O [ISOLUSHININ A] | < 5.00 | < 5.00 | < 5.00 | < 5.00
6 | < 5.00 | C=C1C(=O)[C@@]23[C@H](O)C[C@@H]4C(C)(C)CCC[C@@]4(COC(C)=O)[C@@H]2[C@@H](O)[C@H](O)[C@@H]1[C@H]3O [ISOLUSHININ G] | < 5.00 | < 5.00 | < 5.00 | < 5.00
7 | < 5.00 | C=C1[C@@H]2C[C@@H](O)[C@@H]3[C@](C2)(C(=O)O[C@H]2CC[C@@]4(C)CO[C@H]5OC[C@]23[C@H]54)[C@@H]1O [SCULPONEATIN B] | < 5.00 | < 5.00 | < 5.00 | < 5.00
8 | 5.18 | C=C1C(=O)[C@@]23[C@H](O)C[C@@H]4[C@@](C)(CO)CCC[C@@]4(COC(C)=O)[C@@H]2CC[C@@H]1[C@H]3O [ISOLUSHININ H] | < 5.00 | 5.60 | 5.21 | < 5.00
9 | 5.24 | C=C1C(=O)[C@@]23[C@H](O)C[C@@H]4C(C)(C)CCC[C@@]4(COC(C)=O)[C@@H]2[C@@H](O)C[C@@H]1[C@H]3O [FLEXICANLIN A] | 5.00 | 6.19 | < 5.00 | 5.01
10 | < 5.00 | C=C1C(=O)[C@]23C[C@H]1C[C@@H](O)[C@H]2[C@@]1(CCC[C@@]2(C)COC(=O)[C@H]21)COC3=O [LUDONGNIN A] | < 5.00 | 5.51 | < 5.00 | < 5.00
11 | 5.01 | C=C1C(=O)[C@@]23[C@@H]4C[C@@H]5C(C)(C)CCC[C@@]5([C@@H](OC)O4)[C@@H]2[C@@H](O)C[C@@H]1[C@H]3O | 5.36 | 6.02 | 5.48 | 5.25
12 | < 5.00 | C=C1[C@@H](O)[C@]23[C@H](O)[C@H]1CC[C@H]2[C@@]12CO[C@@]3(O)[C@@H](O)[C@@H]1C(C)(C)CC[C@@H]2O [ENMENOL] | < 5.00 | 5.17 | < 5.00 | < 5.00
13 | < 5.00 | C=C1[C@@H]2CC[C@H]3[C@]45CCC[C@@](C)(COC(C)=O)[C@H]4[C@H](O)[C@](O)(OC5)[C@]3(C2)[C@@H]1O [ISOLUSHININ B] | < 5.00 | < 5.00 | < 5.00 | < 5.00
14 | < 5.00 | C=C1C(=O)[C@@]23CC[C@@H]4C(C)(C)CC[C@H](O)[C@@]4(C)[C@@H]2[C@@H](O)C[C@@H]1[C@H]3O [PHYLLOSTACHYSIN H] | < 5.00 | 5.19 | < 5.00 | < 5.00
15 | 5.15 | C=C1C(=O)[C@@]23[C@@H]4C[C@@H]5C(C)(C)CCC[C@@]5([C@@H](OC)O4)[C@@H]2[C@@H](OC(C)=O)C[C@@H]1[C@H]3O [ISOLUSHININ D] | 5.33 | 5.96 | 5.19 | 5.19
16 | 5.07 | C=C1C(=O)[C@@]23[C@@H]4C[C@@H]5C(C)(C)CCC[C@@]5([C@@H](O)O4)[C@@H]2[C@@H](O)C[C@@H]1[C@H]3O | 5.21 | 5.92 | 5.36 | 5.23
17 | > 8.10 | CC(=O)O[C@H]1C(=O)[C@@]2(C)[C@H]([C@H](OC(=O)c3ccccc3)[C@]3(O)C[C@H](OC(=O)[C@H](O)[C@@H](NC(=O)c4ccccc4)c4ccccc4)C(C)=C1C3(C)C)[C@]1(OC(C)=O)CO[C@@H]1C[C@@H]2O [PACLITAXEL] | > 8.10 | > 8.10 | 6.96 | 5.85
18 | < 5.00 | CO[C@@H]1OC[C@]2(C)CCC[C@]3(COC(=O)[C@@]45C[C@@H](CC[C@H]43)[C@H](C)C5=O)[C@H]12 [LUDONGNIN G] | < 5.00 | < 5.00 | < 5.00 | < 5.00
19 | 5.28 | C=C1C(=O)[C@@]23[C@@H]4C[C@@H]5C(C)(C)CCC[C@@]5([C@@H](OCC)O4)[C@@H]2[C@@H](O)C[C@@H]1[C@H]3O | 5.46 | 6.19 | 5.62 | 5.38
